Series [1] in a line: AUC (0 to infinity) in Sprague-Dawley rat brain at 10 mg/kg, ig measured over 5 to 720 mins post dose by LC-MS/MS analysis. To be noted: in vivo.
For series [2], the system named is Mus musculus. The series can be described thus: Antidepressant activity in ICR mouse model of reserpine-induced depression assessed as reduction in eyelid closure at 4 to 16 mg/kg, sc for 6 days followed by reserpine injection 2 hrs after last compound dose and measured after 2 hrs. In kind it is functional, organism-based. Summed up:
(§1)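 In mice, depression was induced with reserpine 4 mg/kg, and the compound was given s.c. at 4, 8 or 16 mg/kg. Controls received phosphate buffer alone. Awakening, finger contact, fear, head touch, autonomous movement, straight and eyelid closure were scored. Data are mean ± SD of 3 independent experiments.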

The test system of series [3] is Mus musculus. The series can be described thus: Antidepressant activity in ICR mouse model of reserpine-induced depression assessed as reduction in autonomous movement at 4 to 16 mg/kg, sc for 6 days followed by reserpine injection 2 hrs after last compound dose and measured after 2 hrs. It is filed as functional, organism-based. A digest of the protocol:
as §1

The nature of series [4]: Bioavailability (0 to t) in Sprague-Dawley rat plasma at 10 mg/kg, ig measured over 1 to 300 mins post dose by LC-MS/MS analysis.
Series [5] in a line: Cmax in Sprague-Dawley rat brain at 10 mg/kg, ig measured over 5 to 720 mins post dose by LC-MS/MS analysis.
Series [6] can be described thus: Cmax in Sprague-Dawley rat plasma at 10 mg/kg, ig measured over 1 to 300 mins post dose by LC-MS/MS analysis. On the set-up: dose 10 mg/kg, route […]. In kind it is ADME, organism-based. To be noted: po.
For series [7], the target named is T1, Monoglyceride lipase (Homo sapiens) (UniProt Q99685).
T1 sequence (whole entry): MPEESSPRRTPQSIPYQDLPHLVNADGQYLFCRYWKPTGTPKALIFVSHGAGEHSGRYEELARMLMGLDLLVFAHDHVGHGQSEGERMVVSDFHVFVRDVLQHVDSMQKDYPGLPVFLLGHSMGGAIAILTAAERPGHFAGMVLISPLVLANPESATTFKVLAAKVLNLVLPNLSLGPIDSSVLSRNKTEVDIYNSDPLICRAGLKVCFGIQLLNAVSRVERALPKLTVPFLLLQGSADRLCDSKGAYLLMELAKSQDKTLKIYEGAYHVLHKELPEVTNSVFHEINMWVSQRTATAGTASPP
The series can be described thus: Reversible inhibition of human recombinant MAGL pre-incubated for up to 60 mins before MAGL substrate addition and further incubated for 10 mins. A digest of the protocol: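 The inhibitor was preincubated with MAGL for 0, 30 or 60 min before substrate was added to start the reaction. IC50 (nM) was determined at each preincubation time, from 3 independent experiments.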

Series [8] deals with Mus musculus. The series can be described thus: Antidepressant activity in ICR mouse model of reserpine-induced depression assessed as immobility time at 5 mg/kg, ig by forced swim test (reference value: 136.84 +/- 46.69 secs). It is filed as functional.
The nature of series [9]: Protein binding in rat plasma at 20 to 500 ng/mL by ultracentrifugation assay. It is filed as ADME, cell-free. The conditions noted are these: read-out: PPB (converted). A digest of the protocol: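 Binding to rat plasma proteins was measured by ultracentrifugation across 20–500 ng/mL of compound.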
The subject of series [10] is Mus musculus. Briefly: Antidepressant activity in ICR mouse model of reserpine-induced depression assessed as reduction in straight scores at 4 to 16 mg/kg, sc for 6 days followed by reserpine injection 2 hrs after last compound dose and measured after 2 hrs. It is filed as functional, organism-based. A digest of the protocol: as §1
Series [11] in a line: AUC (0 to t) in Sprague-Dawley rat plasma at 10 mg/kg, iv measured over 1 to 300 mins post dose by LC-MS/MS analysis. It is filed as ADME, organism-based. The conditions noted are these: in vivo.
For a further series, the target named is T2, Monoglyceride lipase (Homo sapiens, UniProt Q99685).
T2 sequence (Q99685 whole entry): T1 sequence (whole entry)
Briefly: Competitive inhibition of human recombinant MAGL at 31.25 nM to 125 nM pre-incubated for 5 mins before MAGL substrate addition and further incubated for 10 mins. Summed up:
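Mode of inhibition was assessed from Michaelis–Menten kinetics run at several inhibitor concentrations. Enzyme activity was plotted against substrate concentration and fitted to a mixed-model inhibition (competitive, uncompetitive and noncompetitive terms), giving Vmax, Km and α.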

Series [12] in a line: AUC (0 to t) in Sprague-Dawley rat brain at 10 mg/kg, ig measured over 5 to 720 mins post dose by LC-MS/MS analysis. To be noted: in vivo.
Series [13] in a line: Half life in Sprague-Dawley rat brain at 10 mg/kg, ig measured over 5 to 720 mins post dose by LC-MS/MS analysis.
Series [14] can be described thus: Tmax in Sprague-Dawley rat brain at 10 mg/kg, ig measured over 5 to 720 mins post dose by LC-MS/MS analysis.
Series [15] can be described thus: AUC (0 to t) in Sprague-Dawley rat plasma at 10 mg/kg, ig measured over 1 to 300 mins post dose by LC-MS/MS analysis. To be noted: in vivo, po. It is filed as ADME, organism-based.
The nature of series [16]: AUC (0 to infinity) in Sprague-Dawley rat plasma at 10 mg/kg, iv measured over 1 to 300 mins post dose by LC-MS/MS analysis. On the set-up: dose 10 mg/kg, time infinity, route intravenous. It is filed as ADME, organism-based. To be noted: in vivo.
Series [17] addresses T3, Cannabinoid receptor 1 (Homo sapiens, UniProt P21554). The series can be described thus: Inhibition of CB1 receptor (unknown origin) expressed in Flpin-CHO cells at 10 uM incubated for 10 mins by Eu-cAMP tracer based cAMP accumulation assay relative to control. (Changes in cAMP serve as a functional read-out for many G protein-coupled receptors.)
The target of a further series is Cannabinoid receptor 2 (Homo sapiens, UniProt P34972). The series can be described thus: Inhibition of CB2 receptor (unknown origin) expressed in Flpin-CHO cells incubated for 10 mins by Eu-cAMP tracer based cAMP accumulation assay. It is filed as functional, cell-based.
Sequence of Cannabinoid receptor 2 (P34972 whole entry): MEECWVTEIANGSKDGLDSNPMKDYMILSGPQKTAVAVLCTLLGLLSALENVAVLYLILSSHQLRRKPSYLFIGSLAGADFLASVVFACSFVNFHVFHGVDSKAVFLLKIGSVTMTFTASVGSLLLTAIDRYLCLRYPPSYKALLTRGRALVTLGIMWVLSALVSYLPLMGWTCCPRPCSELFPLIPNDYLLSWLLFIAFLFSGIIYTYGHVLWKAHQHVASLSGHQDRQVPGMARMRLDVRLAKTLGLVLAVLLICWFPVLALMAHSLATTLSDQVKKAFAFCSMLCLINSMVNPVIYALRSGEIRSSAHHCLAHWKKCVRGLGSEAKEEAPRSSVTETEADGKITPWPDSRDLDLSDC
Series [18] can be described thus: Stability in human liver microsomes assessed as parent compound remaining level at 100 uM pre-incubated for 5 mins before NADPH addition and measured after 60 mins by UPLC-MS/MS analysis. It is filed as ADME, Microsome. The conditions noted are these: read-out: Stability. Summed up: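 Liver microsomes from human, mouse and rat were incubated with the compound. Remaining parent compound was followed at several time points up to 60 min and expressed as percent remaining.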
Background: Liver microsomes are a subcellular fraction often used to study metabolism.

Series [19] has as its target T3, Cannabinoid receptor 1. The series can be described thus: Inhibition of CB1 receptor (unknown origin) expressed in Flpin-CHO cells incubated for 10 mins by Eu-cAMP tracer based cAMP accumulation assay. In kind it is functional, cell-based.

Calls of active or inactive are those of the source. The calls are words filed in the database; no cut-off is given here. Some results are limits rather than exact numbers.

T3 sequence (P21554 whole entry): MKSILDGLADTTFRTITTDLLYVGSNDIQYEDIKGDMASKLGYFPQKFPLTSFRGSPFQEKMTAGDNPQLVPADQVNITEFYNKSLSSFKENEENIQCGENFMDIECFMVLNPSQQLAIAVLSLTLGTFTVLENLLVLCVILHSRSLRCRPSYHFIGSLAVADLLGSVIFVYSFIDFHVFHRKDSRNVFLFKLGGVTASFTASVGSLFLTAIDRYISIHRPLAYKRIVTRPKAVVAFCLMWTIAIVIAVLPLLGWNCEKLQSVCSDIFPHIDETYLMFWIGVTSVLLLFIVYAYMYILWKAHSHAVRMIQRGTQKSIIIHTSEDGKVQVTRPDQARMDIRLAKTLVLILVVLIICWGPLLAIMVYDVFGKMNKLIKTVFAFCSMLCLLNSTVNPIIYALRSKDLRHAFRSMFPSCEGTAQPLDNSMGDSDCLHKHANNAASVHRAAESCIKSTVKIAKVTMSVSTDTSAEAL

One may read the AUC as concentration integrated over time. Low values mean low exposure, high ones high exposure. In general, bioavailability refers to the share of a dose that reaches the circulation, judged against a reference dose that is usually intravenous. For orientation: Cmax means the peak of the concentration-time curve. Usually inhibition stands for how much of the control response was suppressed. A word on the Ki: it is the equilibrium dissociation constant of an inhibitor or competing ligand from its target. One may read the half-life as how long it takes for the measured level to halve. A high value points to slow decline. What is called Tmax is the time at which the peak concentration occurs. In general, EC50 refers to the concentration giving half of the maximal effect. Read a high EC50 as weaker potency. Regarding `O=C(Nc1cccc(Cl)c1)C1CCN(C(=O)c2ccc3ccccc3c2)CC1`, the AUC amounted to 3720.04 µg·min/L in [1] and 82362.19 µg·min/L in series [16]. Also, the outcome in the series with Mus musculus [2], in the series with Mus musculus [3] and in the series on Mus musculus [10] was Active. The molecule further came in with a bioavailability in series [4] of 12.2%. In addition, the Cmax in series [5] worked out at 16.6 ng/mL; in series [6], 83.1 ng/mL. The inhibition entry in series [7] is “Active”. Moreover, in the series on Mus musculus [8], the Time came to 89.38 s. The fraction unbound in series [9] was 0.229. Further, the figures for the AUCt in series [11], in [12] and in series [15] were 80893 µg·min/L, 3582.71 µg·min/L and 9913.54 µg·min/L, respectively. Moreover, on Monoglyceride lipase, the Ki is 0.0134 µM. The molecule also gave a half-life in series [13] of 2.44 h. In series [14], the Tmax is 0.667 h. Further, the inhibition against Cannabinoid receptor 1 [17] was 29.7%. The EC50 on Cannabinoid receptor 2 and on Cannabinoid receptor 1 [19] was more than 10 µM throughout. Further, the remaining at 1 h, 100 µM in [18] stood at 88.5%.

Source of the values: ChEMBL document CHEMBL4613273, “Discovery of Aryl Formyl Piperidine Derivatives as Potent, Reversible, and Selective Monoacylglycerol Lipase Inhibitors” (J Med Chem, 2020).
